Laboratory results taken from publication PMC4109633 (Drug Design, Development and Therapy, 2014).
Marks after values point to notes of the source that are not given here.

Experiments:
Type in all cases: cell-based
[1] = system: Salmonella typhimurium TA1535; experiment: Cytotoxicity in liquid medium; details: mean ± SEM
Procedure, shortened: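 TA1535 was grown in broth microdilution with test compound at 25, 50 or 100 µM. Viability was expressed as % of untreated control (mean ± SEM), triplicate.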

[2] = system: Salmonella typhimurium TA1535; experiment: Ames Salmonella/microsomal mutagenicity assay; details: presence of S9 mix, spontaneous 67.0±6.1
[3] = system: Salmonella typhimurium TA1535; experiment: Antimutagenicity assay against sodium azide; details: for NaN3 mutagenicity (revertant colonies/plate; mean ± SEM): NaN3 2 μg/plate, spontaneous 29.3±5.3; for Mutant frequency (sodium azide): mutant colonies/viable colonies
Procedure, shortened: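 TA1535 was exposed to test compound at 10 or 20 µM with NaN₃ (2 µg/plate) in two schemes. In pre-exposure, compound and bacteria were shaken 30 min at 37°C before mutagen was added. In co-exposure, bacteria, mutagen and compound were incubated together 30 min at 37°C. Cells were then plated on minimal glucose agar, and revertants counted at 48 h, in triplicate. Mutant frequency = mutant colonies/viable colonies.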

[4] = system: Salmonella typhimurium TA1535; experiment: Antimutagenicity assay against benzo[a]pyrene with S9 mix; details: for B[a]P mutagenicity (revertant colonies/plate; mean ± SEM): B[a]P 20 μM + S9 mix, spontaneous 105.0±13.1; for Mutant frequency (benzo[a]pyrene): mutant colonies/viable colonies

Compound	Viability at fluoroarylbichalcophene concentrations (% of control) ([1]; 25 μM)	Viability at fluoroarylbichalcophene concentrations (% of control) ([1]; 50 μM)	Viability at fluoroarylbichalcophene concentrations (% of control) ([1]; 100 μM)	Fluoroarylbichalcophene mutagenicity (revertant colonies/plate; mean ± SEM) ([2]; 10 μM) [revertant colonies/plate]	Fluoroarylbichalcophene mutagenicity (revertant colonies/plate; mean ± SEM) ([2]; 20 μM) [revertant colonies/plate]	NaN3 mutagenicity (revertant colonies/plate; mean ± SEM) ([3]; co-exposure, 10 μM) [revertant colonies/plate]	NaN3 mutagenicity (revertant colonies/plate; mean ± SEM) ([3]; co-exposure, 20 μM) [revertant colonies/plate]	Mutant frequency (sodium azide) ([3]; co-exposure, 20 μM)	NaN3 mutagenicity (revertant colonies/plate; mean ± SEM) ([3]; pre-exposure, 10 μM) [revertant colonies/plate]	NaN3 mutagenicity (revertant colonies/plate; mean ± SEM) ([3]; pre-exposure, 20 μM) [revertant colonies/plate]	Mutant frequency (sodium azide) ([3]; pre-exposure, 20 μM)	B[a]P mutagenicity (revertant colonies/plate; mean ± SEM) ([4]; co-exposure, 10 μM) [revertant colonies/plate]	B[a]P mutagenicity (revertant colonies/plate; mean ± SEM) ([4]; co-exposure, 20 μM) [revertant colonies/plate]	Mutant frequency (benzo[a]pyrene) ([4]; co-exposure, 20 μM)	B[a]P mutagenicity (revertant colonies/plate; mean ± SEM) ([4]; pre-exposure, 10 μM) [revertant colonies/plate]	Mutant frequency (benzo[a]pyrene) ([4]; pre-exposure, 10 μM)	B[a]P mutagenicity (revertant colonies/plate; mean ± SEM) ([4]; pre-exposure, 20 μM) [revertant colonies/plate]	Mutant frequency (benzo[a]pyrene) ([4]; pre-exposure, 20 μM)	also measured
Cl.N=C(N)c1ccc(-c2ccc(-c3ccco3)o2)cc1F [Compound 5b, 4-(2,2′-Bifuran-5-yl)-2-fluorobenzamidine hydrochloride salt]	101.7±11.3 % of control	62.0±5.5 ^a % of control	36.7±2.8 ^a % of control	68.7±4.0	65.0±4.9	26.0±2.0	21.7±2.5	0.43	126.7±11.2	40.3±6.5	0.79	213.7±15.8	166.0±6.6	2.58	178.0±8.2	2.81	163.0±7.9	2.53	Mutant frequency (sodium azide) ([3]; co-exposure, 10 μM): 0.50; Mutant frequency (sodium azide) ([3]; pre-exposure, 10 μM): 2.45; Antimutagenic potential against NaN3 ([3]; pre-exposure, only at 20 μM): strong (40% or more reduction means strong antimutagenic activity); Mutant frequency (benzo[a]pyrene) ([4]; co-exposure, 10 μM): 3.38
Cl.N=C(N)c1ccc(-c2ccc(-c3ccco3)o2)c(F)c1 [Compound 5a, 4-(2,2′-Bifuran-5-yl)-3-fluorobenzamidine hydrochloride salt]	102.3±10.2 % of control	63.3±9.0 ^a % of control	32.7±2.7 ^a % of control	61.0±4.8	65.7±5.8	73.3±4.1	39.0±8.1	0.76	57.7±11.0	22.3±2.1	0.44	102.0±12.1	98.3±9.5	1.65	209.7±10.3	3.26	201.0±11.0	3.37	
